In ChEMBL document CHEMBL5661979, “Pharmacological inhibition of BMK1 suppresses tumor growth through promyelocytic leukemia protein” (Cancer Cell, 2010):

How the values were obtained:
[1] = target: Cyclin-G-associated kinase (Homo sapiens) (UniProt O14976); test: Inhibition of GAK (unknown origin) assessed as remaining activity at 10 uM by ATP-competition binding assay relative to control
[2] = target: Serine/threonine-protein kinase Aurora (Homo sapiens, UniProt Q96GD4+Q9UQB9+O14965); test: Inhibition of AURA/AURB/AURC in human HeLa cells lysate pre incubated for 15 mins followed by ATP acyl phosphate probe addition and measured after 10 mins by LC-MS/MS analysis; format: subcellular
How it was run: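 KiNativ-type profiling in HeLa lysate (5 mg/mL total protein). Lysate preincubated 15 min with inhibitor at 50, 10, 2, 0.8 or 0 μM, then ATP or ADP acylphosphate probe added (5 μM final) for 10 min. Reaction stopped with urea and analysed by targeted MS, using up to four fragment ions per kinase peptide-probe conjugate. % inhibition calculated against untreated lysate. Duplicate reactions.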

[3] = target: Mitogen-activated protein kinase 1 (Homo sapiens, UniProt P28482); test: Inhibition of ERK2 in human HeLa cells lysate pre incubated for 15 mins followed by ATP acyl phosphate probe addition and measured after 10 mins by LC-MS/MS analysis; format: subcellular
[4] = target: Inhibitor of nuclear factor kappa-B kinase subunit alpha (Homo sapiens, UniProt O15111); test: Inhibition of IKKA in human HeLa cells lysate pre incubated for 15 mins followed by ATP acyl phosphate probe addition and measured after 10 mins by LC-MS/MS analysis; format: subcellular
[5] = target: Interleukin-1 receptor-associated kinase 1 (Homo sapiens, UniProt P51617); test: Inhibition of IRAK1 in human HeLa cells lysate pre incubated for 15 mins followed by ATP acyl phosphate probe addition and measured after 10 mins by LC-MS/MS analysis; format: subcellular
[6] = target: Serine/threonine-protein kinase LATS1 (Homo sapiens, UniProt O95835); test: Inhibition of LATS1 in human HeLa cells lysate pre incubated for 15 mins followed by ATP acyl phosphate probe addition and measured after 10 mins by LC-MS/MS analysis; format: subcellular
[7] = target: Serine/threonine-protein kinase 10 (Homo sapiens, UniProt O94804); test: Inhibition of LOK in human HeLa cells lysate pre incubated for 15 mins followed by ATP acyl phosphate probe addition and measured after 10 mins by LC-MS/MS analysis; format: subcellular
[8] = Inhibition of MAP3K5/MAP3K6/MAP3K15 in human HeLa cells lysate pre incubated for 15 mins followed by ATP acyl phosphate probe addition and measured after 10 mins by LC-MS/MS analysis; format: subcellular
[9] = Inhibition of MAP3K2/MAP3K3 in human HeLa cells lysate pre incubated for 15 mins followed by ADP acyl phosphate probe addition and measured after 10 mins by LC-MS/MS analysis; format: subcellular
[10] = target: Mixed lineage kinase domain-like protein (Homo sapiens, UniProt Q8NB16); test: Inhibition of MLKL in human HeLa cells lysate pre incubated for 15 mins followed by ADP acyl phosphate probe addition and measured after 10 mins by LC-MS/MS analysis; format: subcellular
[11] = target: Interferon-induced, double-stranded RNA-activated protein kinase (Homo sapiens, UniProt P19525); test: Inhibition of PKR in human HeLa cells lysate pre incubated for 15 mins followed by ADP acyl phosphate probe addition and measured after 10 mins by LC-MS/MS analysis; format: subcellular
[12] = target: Mitogen-activated protein kinase kinase kinase 1 (Homo sapiens, UniProt Q13233); test: Inhibition of MAP3K1 in human HeLa cells lysate at 50 uM pre incubated for 15 mins followed by ADP acyl phosphate probe addition and measured after 10 mins by LC-MS/MS analysis relative to control; format: subcellular; conditions: time 25.0 min
[13] = target: T1, Serine/threonine-protein kinase PLK1 (Homo sapiens, UniProt P53350); test: Inhibition of PLK1 splice variant in human HeLa cells lysate at 50 uM pre incubated for 15 mins followed by ADP acyl phosphate probe addition and measured after 10 mins by LC-MS/MS analysis relative to control; format: subcellular; conditions: time 25.0 min
[14] = target: Serine/threonine-protein kinase Nek7 (Homo sapiens, UniProt Q8TDX7); test: Inhibition of NEK7 in human HeLa cells lysate at 10 uM pre incubated for 15 mins followed by ADP acyl phosphate probe addition and measured after 10 mins by LC-MS/MS analysis relative to control; format: subcellular; conditions: time 25.0 min
[15] = target: Cyclin-dependent kinase 2 (Homo sapiens, UniProt P24941); test: Inhibition of CDK2 in human HeLa cells lysate at 10 uM pre incubated for 15 mins followed by ADP acyl phosphate probe addition and measured after 10 mins by LC-MS/MS analysis relative to control; format: subcellular; conditions: time 25.0 min
How it was run: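 KiNativ profiling in HeLa lysate (5 mg/mL total protein). Lysate incubated 15 min with inhibitor at 50, 10, 2, 0.8 or 0 μM. ATP or ADP acylphosphate probe then added (5 μM final) and reacted 10 min. Reaction stopped with urea and analysed by targeted MS, using up to four fragment ions per kinase peptide-probe conjugate. % inhibition taken against untreated lysate. Run in duplicate.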

[16] = target: T1, Serine/threonine-protein kinase PLK1; test: Inhibition of PLK1 in human HeLa cells lysate at 10 uM pre incubated for 15 mins followed by ADP acyl phosphate probe addition and measured after 10 mins by LC-MS/MS analysis relative to control; format: subcellular; conditions: time 25.0 min
[17] = target: Serine/threonine-protein kinase Nek1 (Homo sapiens) (UniProt Q96PY6); test: Inhibition of NEK1 in human HeLa cells lysate at 50 uM pre incubated for 15 mins followed by ATP acyl phosphate probe addition and measured after 10 mins by LC-MS/MS analysis relative to control; format: subcellular; conditions: time 25.0 min
[18] = target: MAP/microtubule affinity-regulating kinase 3 (Homo sapiens, UniProt P27448); test: Inhibition of MARK3 in human HeLa cells lysate at 10 uM pre incubated for 15 mins followed by ATP acyl phosphate probe addition and measured after 10 mins by LC-MS/MS analysis relative to control; format: subcellular; conditions: time 25.0 min
[19] = target: Ribosomal protein S6 kinase alpha-3 (Homo sapiens, UniProt P51812); test: Inhibition of RSK2 domain 2 in human HeLa cells lysate at 2 uM pre incubated for 15 mins followed by ATP acyl phosphate probe addition and measured after 10 mins by LC-MS/MS analysis relative to control; format: subcellular; conditions: time 25.0 min
[20] = target: Casein kinase I isoform alpha (Homo sapiens, UniProt P48729); test: Inhibition of CK1alpha in human HeLa cells lysate at 2 uM pre incubated for 15 mins followed by ATP acyl phosphate probe addition and measured after 10 mins by LC-MS/MS analysis relative to control; format: subcellular; conditions: time 25.0 min
[21] = target: Mitogen-activated protein kinase 14 (Homo sapiens, UniProt Q16539); test: Inhibition of P38alpha interaction site in human HeLa cells lysate at 2 uM pre incubated for 15 mins followed by ATP acyl phosphate probe addition and measured after 10 mins by LC-MS/MS analysis relative to control; format: subcellular; conditions: time 25.0 min
[22] = Inhibition of MST4/YSK1 in human HeLa cells lysate at 2 uM pre incubated for 15 mins followed by ATP acyl phosphate probe addition and measured after 10 mins by LC-MS/MS analysis relative to control; conditions: 25 min, condition cancer
[23] = Half life in Sprague-Dawley rat at 1 mg/kg, iv measured up to 8 hrs by LC-MS/MS analysis; format: ADME, organism-based; conditions: in vivo
[24] = Plasma concentration in C57Bl/6 mouse at 50 mg/kg, ip administered for 1 day and measured 8 hr post last dose by LC-MS/MS analysis; format: ADME, organism-based
[25] = Plasma concentration in C57Bl/6 mouse at 50 mg/kg, ip administered for 4 day and measured 8 hr post last dose by LC-MS/MS analysis; format: ADME, organism-based

T1 sequence (P53350 whole entry, canonical isoform): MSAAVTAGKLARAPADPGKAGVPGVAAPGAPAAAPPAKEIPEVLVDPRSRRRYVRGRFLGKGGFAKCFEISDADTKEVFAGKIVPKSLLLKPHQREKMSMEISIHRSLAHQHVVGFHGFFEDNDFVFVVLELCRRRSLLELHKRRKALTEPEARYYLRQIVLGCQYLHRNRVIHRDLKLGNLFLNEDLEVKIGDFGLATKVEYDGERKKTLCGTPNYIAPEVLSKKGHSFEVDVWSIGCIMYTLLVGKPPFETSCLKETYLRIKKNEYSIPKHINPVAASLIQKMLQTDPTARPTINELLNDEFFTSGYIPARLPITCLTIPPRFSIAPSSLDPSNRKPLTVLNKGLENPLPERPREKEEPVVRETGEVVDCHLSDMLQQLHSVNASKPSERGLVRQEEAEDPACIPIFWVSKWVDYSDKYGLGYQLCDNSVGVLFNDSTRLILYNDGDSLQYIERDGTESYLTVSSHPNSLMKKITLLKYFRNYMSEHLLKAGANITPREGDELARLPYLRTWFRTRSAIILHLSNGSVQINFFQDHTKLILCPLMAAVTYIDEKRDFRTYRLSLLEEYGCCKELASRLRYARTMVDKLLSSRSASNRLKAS
Ribosomal protein S6 kinase alpha-3, sequence (P51812 whole entry, the tested form may be a part, canonical isoform): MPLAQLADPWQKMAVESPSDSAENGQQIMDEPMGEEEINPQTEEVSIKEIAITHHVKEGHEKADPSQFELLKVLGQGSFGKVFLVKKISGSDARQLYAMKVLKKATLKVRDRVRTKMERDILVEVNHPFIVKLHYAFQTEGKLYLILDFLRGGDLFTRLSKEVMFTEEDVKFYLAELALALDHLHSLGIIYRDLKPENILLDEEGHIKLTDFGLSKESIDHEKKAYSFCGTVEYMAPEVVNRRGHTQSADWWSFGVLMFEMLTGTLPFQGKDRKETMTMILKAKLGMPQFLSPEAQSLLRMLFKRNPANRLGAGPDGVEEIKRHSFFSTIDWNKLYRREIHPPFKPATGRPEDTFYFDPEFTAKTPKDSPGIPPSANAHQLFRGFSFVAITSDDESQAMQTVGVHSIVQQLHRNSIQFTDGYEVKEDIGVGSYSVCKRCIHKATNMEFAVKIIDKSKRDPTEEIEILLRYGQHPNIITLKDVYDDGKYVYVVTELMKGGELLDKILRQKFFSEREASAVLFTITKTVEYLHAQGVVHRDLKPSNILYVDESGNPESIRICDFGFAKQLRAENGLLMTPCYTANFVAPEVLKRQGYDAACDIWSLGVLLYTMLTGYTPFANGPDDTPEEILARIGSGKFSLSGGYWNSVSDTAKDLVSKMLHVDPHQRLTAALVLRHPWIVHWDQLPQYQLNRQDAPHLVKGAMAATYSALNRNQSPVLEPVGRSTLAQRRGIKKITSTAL
Interferon-induced, double-stranded RNA-activated protein kinase, sequence (P19525 whole entry): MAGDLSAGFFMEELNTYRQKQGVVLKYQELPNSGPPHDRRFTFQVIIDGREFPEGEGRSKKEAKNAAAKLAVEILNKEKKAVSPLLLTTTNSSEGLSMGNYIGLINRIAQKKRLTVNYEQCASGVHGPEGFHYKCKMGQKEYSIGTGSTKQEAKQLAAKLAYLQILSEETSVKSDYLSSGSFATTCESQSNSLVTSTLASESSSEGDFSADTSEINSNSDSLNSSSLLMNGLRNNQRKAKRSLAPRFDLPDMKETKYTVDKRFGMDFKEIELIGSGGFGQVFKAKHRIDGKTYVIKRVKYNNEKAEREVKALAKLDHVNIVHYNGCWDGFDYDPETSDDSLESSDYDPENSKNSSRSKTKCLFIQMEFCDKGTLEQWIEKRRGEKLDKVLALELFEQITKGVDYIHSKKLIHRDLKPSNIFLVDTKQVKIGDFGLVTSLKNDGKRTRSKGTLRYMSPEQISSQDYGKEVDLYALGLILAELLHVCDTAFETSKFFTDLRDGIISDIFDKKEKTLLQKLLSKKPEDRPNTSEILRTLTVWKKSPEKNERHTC
Inhibitor of nuclear factor kappa-B kinase subunit alpha, sequence (O15111 whole entry): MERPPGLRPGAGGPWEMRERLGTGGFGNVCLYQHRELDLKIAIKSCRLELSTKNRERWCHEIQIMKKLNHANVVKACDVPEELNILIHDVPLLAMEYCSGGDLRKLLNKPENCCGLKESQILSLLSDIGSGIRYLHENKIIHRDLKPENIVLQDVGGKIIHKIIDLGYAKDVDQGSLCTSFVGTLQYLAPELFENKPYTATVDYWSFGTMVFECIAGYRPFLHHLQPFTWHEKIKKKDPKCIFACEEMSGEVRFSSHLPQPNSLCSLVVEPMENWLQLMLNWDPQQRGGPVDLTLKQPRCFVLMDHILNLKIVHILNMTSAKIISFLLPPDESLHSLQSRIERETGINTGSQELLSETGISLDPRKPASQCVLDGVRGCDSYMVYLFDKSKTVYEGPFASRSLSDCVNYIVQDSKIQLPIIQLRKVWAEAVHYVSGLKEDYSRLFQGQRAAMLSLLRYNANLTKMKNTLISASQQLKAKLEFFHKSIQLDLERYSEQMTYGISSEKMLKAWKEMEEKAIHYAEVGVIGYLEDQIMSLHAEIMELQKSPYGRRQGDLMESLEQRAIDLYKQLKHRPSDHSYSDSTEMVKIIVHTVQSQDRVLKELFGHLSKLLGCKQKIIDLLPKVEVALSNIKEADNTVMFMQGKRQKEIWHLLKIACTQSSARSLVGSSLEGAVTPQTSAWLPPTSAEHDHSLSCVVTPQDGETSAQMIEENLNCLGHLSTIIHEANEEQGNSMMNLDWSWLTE
Mixed lineage kinase domain-like protein, sequence (Q8NB16 whole entry, the tested form may be a part): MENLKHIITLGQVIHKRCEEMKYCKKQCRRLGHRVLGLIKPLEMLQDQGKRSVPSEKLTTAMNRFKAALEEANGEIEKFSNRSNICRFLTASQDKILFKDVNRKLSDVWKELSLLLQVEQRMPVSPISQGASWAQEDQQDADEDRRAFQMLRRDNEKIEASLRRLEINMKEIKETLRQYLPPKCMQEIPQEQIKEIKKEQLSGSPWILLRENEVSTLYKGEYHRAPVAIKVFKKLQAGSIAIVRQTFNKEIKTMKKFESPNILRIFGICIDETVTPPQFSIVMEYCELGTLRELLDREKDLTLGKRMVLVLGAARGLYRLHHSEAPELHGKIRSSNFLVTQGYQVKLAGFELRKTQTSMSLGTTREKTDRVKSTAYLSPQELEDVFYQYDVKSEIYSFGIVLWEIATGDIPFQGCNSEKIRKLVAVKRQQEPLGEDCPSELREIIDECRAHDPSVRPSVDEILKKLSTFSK
Casein kinase I isoform alpha, sequence (P48729 2-337 limits assumed): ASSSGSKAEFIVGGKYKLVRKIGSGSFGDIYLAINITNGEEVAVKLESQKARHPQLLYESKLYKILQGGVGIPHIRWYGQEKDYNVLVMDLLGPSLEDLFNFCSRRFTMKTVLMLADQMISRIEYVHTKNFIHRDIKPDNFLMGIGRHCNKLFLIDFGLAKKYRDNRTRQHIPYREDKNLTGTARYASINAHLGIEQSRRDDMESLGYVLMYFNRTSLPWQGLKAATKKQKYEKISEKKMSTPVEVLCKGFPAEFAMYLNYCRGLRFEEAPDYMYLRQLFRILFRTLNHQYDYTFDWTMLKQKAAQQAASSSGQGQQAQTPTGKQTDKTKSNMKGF
Mitogen-activated protein kinase kinase kinase 1, sequence (Q13233 whole entry, canonical isoform): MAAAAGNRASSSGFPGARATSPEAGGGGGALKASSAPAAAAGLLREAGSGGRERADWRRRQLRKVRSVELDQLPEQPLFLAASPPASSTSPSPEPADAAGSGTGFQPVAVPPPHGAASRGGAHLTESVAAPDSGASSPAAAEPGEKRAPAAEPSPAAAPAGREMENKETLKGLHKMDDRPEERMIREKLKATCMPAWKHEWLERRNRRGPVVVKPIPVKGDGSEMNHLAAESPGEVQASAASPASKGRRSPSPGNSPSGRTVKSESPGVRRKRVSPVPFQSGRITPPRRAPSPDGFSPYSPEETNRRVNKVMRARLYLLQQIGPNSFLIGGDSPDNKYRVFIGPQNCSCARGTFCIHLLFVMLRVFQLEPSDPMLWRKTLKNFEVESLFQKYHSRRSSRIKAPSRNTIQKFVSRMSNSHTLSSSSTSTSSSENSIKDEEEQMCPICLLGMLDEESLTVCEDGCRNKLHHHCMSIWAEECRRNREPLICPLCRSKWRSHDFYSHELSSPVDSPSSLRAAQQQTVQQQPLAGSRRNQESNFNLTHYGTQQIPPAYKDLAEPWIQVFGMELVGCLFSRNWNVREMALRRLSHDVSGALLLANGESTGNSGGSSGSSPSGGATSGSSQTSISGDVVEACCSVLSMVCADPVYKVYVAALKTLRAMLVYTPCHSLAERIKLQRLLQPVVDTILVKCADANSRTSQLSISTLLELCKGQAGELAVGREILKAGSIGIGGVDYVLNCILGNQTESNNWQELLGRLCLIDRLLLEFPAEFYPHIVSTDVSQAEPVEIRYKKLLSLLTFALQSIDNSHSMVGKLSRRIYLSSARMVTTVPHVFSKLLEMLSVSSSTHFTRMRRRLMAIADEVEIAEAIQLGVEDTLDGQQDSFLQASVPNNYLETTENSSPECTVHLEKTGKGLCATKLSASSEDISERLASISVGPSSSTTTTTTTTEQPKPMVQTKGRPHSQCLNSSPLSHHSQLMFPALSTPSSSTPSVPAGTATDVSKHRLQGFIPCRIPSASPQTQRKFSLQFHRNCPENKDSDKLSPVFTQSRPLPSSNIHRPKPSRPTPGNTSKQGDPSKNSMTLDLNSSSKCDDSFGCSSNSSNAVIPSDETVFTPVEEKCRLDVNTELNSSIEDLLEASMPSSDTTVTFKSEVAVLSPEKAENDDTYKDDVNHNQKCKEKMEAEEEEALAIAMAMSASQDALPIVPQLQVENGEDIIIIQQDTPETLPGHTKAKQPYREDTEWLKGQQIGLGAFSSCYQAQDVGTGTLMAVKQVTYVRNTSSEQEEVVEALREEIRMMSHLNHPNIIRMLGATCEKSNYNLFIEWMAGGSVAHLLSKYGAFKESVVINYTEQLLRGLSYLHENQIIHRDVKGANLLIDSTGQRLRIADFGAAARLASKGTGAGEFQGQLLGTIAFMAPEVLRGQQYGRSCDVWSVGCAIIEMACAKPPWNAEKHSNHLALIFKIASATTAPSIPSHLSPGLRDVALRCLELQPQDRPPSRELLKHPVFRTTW

## CCOc1cc(N2CCC(O)CC2)ccc1Nc1ncc2c(n1)N(C)c1ccccc1C(=O)N2C
[1]
  Activity: 31%
[2]
  IC50: > 50 µM
[3]
  IC50: > 50 µM
[4]
  IC50: > 50 µM
[5]
  IC50: > 50 µM
[6]
  IC50: > 50 µM
[7]
  IC50: > 50 µM
[8]
  IC50: > 50 µM
[9]
  IC50: > 50 µM
[10]
  IC50: > 50 µM
[11]
  IC50: > 50 µM
[12]
  inhibition: 14.1%
[13]
  inhibition: 13.3%
[14]
  inhibition: -7.9%
[15]
  inhibition: -3.8%
[16]
  inhibition: -0.6%
[17]
  inhibition: -3.8%
[18]
  inhibition: -9.2%
[19]
  inhibition: -9.6%
[20]
  inhibition: 2.6%
[21]
  inhibition: -9.5%
[22]
  inhibition at 2 µM: -6.9%
[23]
  half-life: 2 h
[24]
  concentration at 24 h: 10.2 µM
[25]
  concentration at 96 h: 9 µM
